# Measurements as given in ChEMBL document CHEMBL4376814, “Novel cyclin-dependent kinase 9 (CDK9) inhibitor with suppression of cancer stemness activity against non-small-cell lung cancer” (Eur J Med Chem, 2019).
# The source made the active and inactive calls. The rule behind the calls is not given here.
# Legend:
# [1] = test system: NCI-H1975; experiment: Antiproliferative activity against human NCI-H1975 cells assessed as inhibition of cell viability after 72 hrs by CCK-8 assay; assay type: functional, cell-based; details: NCI-H1975, 72 h
# How it was run: (§1)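 Cells kept at 37 °C, 5% CO2 in DMEM or RPMI-1640 with 10% FBS and 1% penicillin/streptomycin, then seeded at 3000 cells/well (adherent) or 10,000 cells/well (suspension). Exposed to a range of concentrations for 72 h. CCK-8 added for 1-4 h before reading A450. […] Three independent experiments.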
# [2] = test system: A549; details: Homo sapiens, 1 uM
# [3] = test system: NCI-H1299; experiment: Induction of apoptosis in human H1299 cells assessed as early apoptotic cells at 1 uM after 48 hrs by AnnexinV-FITC/PI staining-based flow cytometric analysis (reference value: 0.248%); assay type: functional
# [4] = test system: A549; experiment: Induction of apoptosis in human A549 cells assessed as viable cells at 1 uM after 48 hrs by AnnexinV-FITC/PI staining-based flow cytometric analysis (reference value: 88.8%); assay type: functional; details: A549, 48 h, read-out: Activity
# [5] = test system: A549; experiment: Induction of apoptosis in human A549 cells assessed as late apoptotic cells at 1 uM after 48 hrs by AnnexinV-FITC/PI staining-based flow cytometric analysis (reference value: 7.66%); assay type: functional
# [6] = test system: A549; experiment: Inhibition of colony formation in human A549 cells at 1 uM after 12 days by crystal violet staining based assay; assay type: functional, cell-based
# How it was run: (§2)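 Cells were treated with the compound, washed, trypsinized and reseeded at 300 cells per well in 6-well plates. Colonies grew 10–14 days (12 days per legend). They were then fixed in methanol for 30 min, stained overnight with 0.5% crystal violet, washed and imaged.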
# [7] = test system: NCI-H1299; experiment: Antiproliferative activity against human H1299 cells assessed as inhibition of cell viability after 72 hrs by CCK-8 assay; assay type: functional, cell-based; details: NCI-H1299, 72 h; how it was run: as §1
# [8] = test system: A549; experiment: Induction of apoptosis in human A549 cells assessed as necrotic cells at 1 uM after 48 hrs by AnnexinV-FITC/PI staining-based flow cytometric analysis (reference value: 0.664%); assay type: functional
# [9] = test system: PC-9; experiment: Antiproliferative activity against human PC9 cells assessed as inhibition of cell viability after 72 hrs by CCK-8 assay; assay type: functional, cell-based; details: PC-9, 72 h; how it was run: as §1
# [10] = test system: MDA-MB-231; experiment: Antiproliferative activity against human MDA-MB-231 cells assessed as inhibition of cell viability after 72 hrs by CCK-8 assay; assay type: functional, cell-based; details: MDA-MB-231, 72 h; how it was run: as §1
# [11] = test system: SiHa; experiment: Antiproliferative activity against human SiHa cells assessed as inhibition of cell viability after 72 hrs by CCK-8 assay; assay type: functional, cell-based; how it was run: as §1
# [12] = test system: U-937; experiment: Antiproliferative activity against human U937 cells assessed as inhibition of cell viability after 72 hrs by CCK-8 assay; assay type: functional, cell-based; details: U-937, 72 h; how it was run: as §1
# [13] = test system: Hep 3B2; experiment: Antiproliferative activity against human Hep3B cells assessed as inhibition of cell viability after 72 hrs by CCK-8 assay; assay type: functional, cell-based; how it was run: as §1
# [14] = test system: NCI-H1299; experiment: Inhibition of colony formation in human H1299 cells at 1 uM after 12 days by crystal violet staining based assay; assay type: functional, cell-based; how it was run: as §2
# [15] = test system: CCRF-CEM; experiment: Antiproliferative activity against human CCRF-CEM cells assessed as inhibition of cell viability after 72 hrs by CCK-8 assay; assay type: functional, cell-based; how it was run: as §1
# [16] = test system: A549; experiment: Induction of apoptosis in human A549 cells assessed as early apoptotic cells at 1 uM after 48 hrs by AnnexinV-FITC/PI staining-based flow cytometric analysis (reference value: 2.91%); assay type: functional
# [17] = test system: HCC827; experiment: Antiproliferative activity against human HCC827 cells assessed as inhibition of cell viability after 72 hrs by CCK-8 assay; assay type: functional, cell-based; details: HCC827, 72 h; how it was run: as §1
# [18] = test system: HepG2; experiment: Antiproliferative activity against human HepG2 cells assessed as inhibition of cell viability after 72 hrs by CCK-8 assay; assay type: functional, cell-based; details: HepG2, 72 h; how it was run: as §1
# [19] = test system: NCI-H1299; experiment: Induction of apoptosis in human H1299 cells assessed as necrotic cells at 1 uM after 48 hrs by AnnexinV-FITC/PI staining-based flow cytometric analysis (reference value: 0.9%); assay type: functional
# [20] = test system: NCI-H1299; details: Homo sapiens, 1 uM
# [21] = test system: NCI-H1299; experiment: Induction of apoptosis in human H1299 cells assessed as viable cells at 1 uM after 48 hrs by AnnexinV-FITC/PI staining-based flow cytometric analysis (reference value: 97.1%); assay type: functional; details: NCI-H1299, 48 h, read-out: Activity
# [22] = test system: NCI-H1299; experiment: Induction of apoptosis in human H1299 cells assessed as late apoptotic cells at 1 uM after 48 hrs by AnnexinV-FITC/PI staining-based flow cytometric analysis (reference value: 1.77%); assay type: functional
# [23] = test system: A549; experiment: Antiproliferative activity against human A549 cells assessed as inhibition of cell viability after 72 hrs by CCK-8 assay; assay type: functional, cell-based; details: A549, 72 h; how it was run: as §1
# [24] = test system: Jurkat; experiment: Antiproliferative activity against human Jurkat cells assessed as inhibition of cell viability after 72 hrs by CCK-8 assay; assay type: functional, cell-based; how it was run: as §1
# [25] = test system: MCF7; experiment: Antiproliferative activity against human MCF7 cells assessed as inhibition of cell viability after 72 hrs by CCK-8 assay; assay type: functional, cell-based; details: MCF7, 72 h; how it was run: as §1
# [26] = test system: HeLa; experiment: Antiproliferative activity against human HeLa cells assessed as inhibition of cell viability after 72 hrs by CCK-8 assay; assay type: functional, cell-based; how it was run: as §1
# [27] = test system: HepG2; experiment: Antiproliferative activity against human HepG2 cells assessed as inhibition of cell viability at 500 nM after 72 hrs by CCK-8 assay relative to control; assay type: functional; details: HepG2, 72 h
# How it was run: (§3)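 Single-concentration viability screen using CCK-8. Cells were seeded at 3000/well and treated for 72 h. A450 read after 1-4 h with reagent. Percent inhibition calculated against untreated control and blank wells as (Ac−As)/(Ac−Ab)×100%.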
# [28] = test system: SiHa; experiment: Antiproliferative activity against human SiHa cells assessed as inhibition of cell viability at 500 nM after 72 hrs by CCK-8 assay relative to control; assay type: functional; how it was run: as §3
# [29] = test system: A549; experiment: Antiproliferative activity against human A549 cells assessed as inhibition of cell viability at 10 uM after 72 hrs by CCK-8 assay relative to control; assay type: functional; details: A549, 72 h; how it was run: as §3
# [30] = molecular target: T1, CDK4/Cyclin D3 (Homo sapiens) (UniProt P11802+P30281); experiment: Inhibition of recombinant full-length human CDK4/cyclinD3 at 1 uM using Rb fragment as substrate measured after 40 mins in presence of [gamma33P]ATP by scintillation counting method relative to control; assay type: protein-complex assay
# How it was run: (§4)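 Percent inhibition of kinase activity at a single compound concentration, measured by the outsourced Eurofins KinaseProfiler panel. Values are the mean of two independent experiments.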
# [31] = molecular target: T2, CDK9/cyclin T1 (Homo sapiens) (UniProt O60563+P50750); experiment: Inhibition of recombinant full-length human CDK9/cyclinT1 at 1 uM using KTFCGTPEYLAPEVRREPRILSEEEQEMFRDFDYIADWC peptide as substrate measured after 40 mins in presence of [gamma33P]ATP by scintillation counting method relative to control; assay type: protein-complex assay; how it was run: as §4
# [32] = test system: NCI-H1299; experiment: Antiproliferative activity against human H1299 cells assessed as inhibition of cell viability at 10 uM after 72 hrs by CCK-8 assay relative to control; assay type: functional; details: NCI-H1299, 72 h; how it was run: as §3
# [33] = test system: SiHa; experiment: Antiproliferative activity against human SiHa cells assessed as inhibition of cell viability at 10 uM after 72 hrs by CCK-8 assay relative to control; assay type: functional; how it was run: as §3
# [34] = molecular target: CDK9/cyclin T1 (Homo sapiens, UniProt P50750); experiment: Inhibition of recombinant full-length human CDK9/cyclinT1 using KTFCGTPEYLAPEVRREPRILSEEEQEMFRDFDYIADWC peptide as substrate measured after 40 mins in presence of [gamma33P]ATP by scintillation counting method; assay type: protein-complex assay
# How it was run: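 IC50 against CDK9/cyclin T1, determined by the outsourced Eurofins KinaseProfiler service. Values are the mean of two independent experiments.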
# [35] = test system: NCI-H1299; experiment: Antiproliferative activity against human H1299 cells assessed as inhibition of cell viability at 1 uM after 72 hrs by CCK-8 assay relative to control; assay type: functional; details: NCI-H1299, 72 h; how it was run: as §3
# [36] = molecular target: T3, CDK6/cyclin D3 (Homo sapiens) (UniProt P30281+Q00534); experiment: Inhibition of recombinant full-length human CDK6/cyclinD3 at 1 uM using histone H1 as substrate measured after 40 mins in presence of [gamma33P]ATP by scintillation counting method relative to control; assay type: protein-complex assay; how it was run: as §4
# [37] = test system: MCF7; experiment: Antiproliferative activity against human MCF7 cells assessed as inhibition of cell viability at 10 uM after 72 hrs by CCK-8 assay relative to control; assay type: functional; details: MCF7, 72 h; how it was run: as §3
# [38] = molecular target: T2, CDK9/cyclin T1 (Homo sapiens); experiment: Inhibition of recombinant full-length human CDK9/cyclinT1 at 500 nM using KTFCGTPEYLAPEVRREPRILSEEEQEMFRDFDYIADWC peptide as substrate measured after 40 mins in presence of [gamma33P]ATP by scintillation counting method relative to control; assay type: protein-complex assay; how it was run: as §4
# [39] = test system: HepG2; experiment: Antiproliferative activity against human HepG2 cells assessed as inhibition of cell viability at 10 uM after 72 hrs by CCK-8 assay relative to control; assay type: functional; details: HepG2, 72 h; how it was run: as §3
# [40] = test system: MCF7; experiment: Antiproliferative activity against human MCF7 cells assessed as inhibition of cell viability at 500 nM after 72 hrs by CCK-8 assay relative to control; assay type: functional; details: MCF7, 72 h; how it was run: as §3
# [41] = test system: A549; experiment: Antiproliferative activity against human A549 cells assessed as inhibition of cell viability at 1 uM after 72 hrs by CCK-8 assay relative to control; assay type: functional; details: A549, 72 h; how it was run: as §3
# [42] = molecular target: T1, CDK4/Cyclin D3 (Homo sapiens); experiment: Inhibition of recombinant full-length human CDK4/cyclinD3 at 500 nM using Rb fragment as substrate measured after 40 mins in presence of [gamma33P]ATP by scintillation counting method relative to control; assay type: protein-complex assay; how it was run: as §4
# [43] = molecular target: T3, CDK6/cyclin D3 (Homo sapiens); experiment: Inhibition of recombinant full-length human CDK6/cyclinD3 at 500 nM using histone H1 as substrate measured after 40 mins in presence of [gamma33P]ATP by scintillation counting method relative to control; assay type: protein-complex assay; how it was run: as §4
# Sequence of CDK9/cyclin T1 (O60563 whole entry): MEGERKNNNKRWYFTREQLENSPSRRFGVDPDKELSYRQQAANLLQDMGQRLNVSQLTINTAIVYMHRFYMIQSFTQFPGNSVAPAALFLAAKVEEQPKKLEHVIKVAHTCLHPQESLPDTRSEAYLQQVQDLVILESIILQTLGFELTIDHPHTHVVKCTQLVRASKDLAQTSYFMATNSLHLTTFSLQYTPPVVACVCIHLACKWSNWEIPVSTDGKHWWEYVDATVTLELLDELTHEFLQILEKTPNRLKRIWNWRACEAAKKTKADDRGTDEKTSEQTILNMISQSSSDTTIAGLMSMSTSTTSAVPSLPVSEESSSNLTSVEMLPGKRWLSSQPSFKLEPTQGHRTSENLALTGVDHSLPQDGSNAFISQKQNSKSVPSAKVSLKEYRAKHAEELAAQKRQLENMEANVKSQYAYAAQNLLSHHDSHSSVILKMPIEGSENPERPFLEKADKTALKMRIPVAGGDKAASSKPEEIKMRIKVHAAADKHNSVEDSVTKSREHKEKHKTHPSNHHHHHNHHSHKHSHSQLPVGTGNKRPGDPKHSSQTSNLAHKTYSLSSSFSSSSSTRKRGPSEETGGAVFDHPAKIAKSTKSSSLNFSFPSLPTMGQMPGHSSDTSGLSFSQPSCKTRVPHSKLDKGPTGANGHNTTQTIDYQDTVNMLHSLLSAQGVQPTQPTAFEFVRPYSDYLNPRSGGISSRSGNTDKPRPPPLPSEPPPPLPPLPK
# Sequence of CDK9/cyclin T1 (P50750 whole entry): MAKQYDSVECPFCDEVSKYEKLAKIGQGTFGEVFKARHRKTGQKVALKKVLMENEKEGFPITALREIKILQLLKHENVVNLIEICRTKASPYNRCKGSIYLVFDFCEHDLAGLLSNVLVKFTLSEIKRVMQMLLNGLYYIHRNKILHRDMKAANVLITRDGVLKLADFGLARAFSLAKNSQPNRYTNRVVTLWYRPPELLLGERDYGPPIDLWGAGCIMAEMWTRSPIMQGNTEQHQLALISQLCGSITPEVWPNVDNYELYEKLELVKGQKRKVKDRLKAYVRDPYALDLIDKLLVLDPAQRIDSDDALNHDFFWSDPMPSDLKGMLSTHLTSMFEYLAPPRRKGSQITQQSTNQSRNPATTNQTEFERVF
smiles,measurement,setting,value
C[S+]([O-])CCCCN=C=S (stereo not drawn) [SULFORAPHANE],IC50,[1],> 10 µM
same,inhibition,[2],inactive
same,Activity,[3],0.301%
same,viability at 1 µM,[4],78.8%
same,Activity,[5],11.4%
same,inhibition,[6],Active
same,IC50,[7],7.65 µM
same,Activity,[8],7.76%
same,IC50,[9],6.31 µM
same,IC50,[10],> 10 µM
same,IC50,[11],9.95 µM
same,IC50,[12],> 10 µM
same,IC50,[13],> 10 µM
same,inhibition,[14],Active
same,IC50,[15],> 10 µM
same,Activity,[16],2.09%
same,IC50,[17],> 10 µM
same,IC50,[18],8.36 µM
same,Activity,[19],0.768%
same,inhibition,[20],inactive
same,viability at 1 µM,[21],96.9%
same,Activity,[22],2.07%
same,IC50,[23],> 10 µM
same,IC50,[24],> 10 µM
same,IC50,[25],> 10 µM
same,IC50,[26],> 10 µM
CN(C)C(=O)c1cc2cnc(Nc3ccc(C(=O)NCCCCCCCN=C=S)cc3)nc2n1C1CCCC1,inhibition at 0.5 µM,[27],68%
same,inhibition at 0.5 µM,[28],90%
same,inhibition at 10 µM,[29],101%
same,inhibition,[30],83%
same,inhibition,[31],97%
same,inhibition at 10 µM,[32],107%
same,inhibition at 10 µM,[33],95%
same,IC50,[34],0.012 µM
same,inhibition at 1 µM,[35],75.7%
same,inhibition,[36],85%
same,inhibition at 10 µM,[37],99%
same,inhibition,[38],99%
same,inhibition at 10 µM,[39],89%
same,inhibition at 0.5 µM,[40],85%
same,inhibition at 1 µM,[41],73.7%
same,inhibition,[42],74%
same,inhibition,[43],56%
